Source: PubChem
MT1-MMP txn act: MT1-MMP promoter transcription activation | HT1080 MT1-MMP promoter luciferase reporter, luminescence, overnight; hits give high values | activation factor at 10 µM | hit rate 0.16% among 86,000;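 active means activation factor of at least 2 for MT1-MMP transcription at 10 µM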
Fibroblast inh: blocks proliferation of human lung fibroblasts; LL 47 human lung fibroblast viability, ATP luminescence; hits give low values; viability, % at 10 µM; hit rate 1.1% among 85,000; AID 719;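 active means viability at or below 50% in the single dose screen; inactive means viability above 50%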;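 further: compound exposure lasted 72 h before the ATP readout; 100% = median luminescence of untreated cell-only wells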
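test system = LL 47 human lung fibroblasts | amount = 1,150 fibroblasts seeded per well | medium = 15% FBS in IMEM | times = overnight cell rest, 72 h compound treatment at 37 °C | measured by = CellTiter-Glo luminescence measuring cellular ATP | read-out = viability percentage against median untreated-cell control | benchmarks = cell-only wells, no compound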
Pyk2 oligo antag: blocks oligomerization of human Pyk2 in cells; Q14289; z-score (the deposit names both 25 µM and 10 µM); Q293 cells, Pyk2 FERM NanoBiT luminescence; hits give low values; hit rate 0.83% among 99,000; AID 1347419;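 active means Z-score of -3 or lower, scaled per plate to the spread of control and sample wells; inactive means z-score above -3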;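 further: negative z-score means lost luminescence so less FERM oligomerization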
Jurkat viability: cytotoxic compounds reducing Jurkat cell viability. AID 463. hit rate 1.2% among 56,000. Jurkat E6.1 viability, ATP luminescence, 48 h. inhibition, % at 4 µM;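 active means inhibition above the mean inhibition of all tested compounds plus 3 SD, cut at about 28% in these data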
H69AR inhibit: growth inhibitors of human H69AR lung tumor cells | H69AR lung tumor viability, ATP luminescence, 72 h; hits give low values | viability, % at 10 µM | hit rate 6% among 85,000 | AID 598;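 active means viability at or below 40%; inactive means viability above 40%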;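 further: multidrug resistant small cell line overexpressing MRP-1 efflux transporter; 100% = mean luminescence of untreated control wells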
HUVEC inhibit: inhibitors of human endothelial cell proliferation; HUVEC proliferation, CellTiter-Glo luminescence, 72 h; hits give low values; viability, % at 10 µM (by protocol); hit rate 1.1% among 86,000;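 active means viability at or below 30%; inactive means viability above 30%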;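 further: 100% = median luminescence of DMSO-only cell control wells on each plate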
The depositor's hits bear a star; nt = not tested or not shown. Most compounds without a hit are left out; they make up all but 5.9% or so of the library.

SMILES	MT1-MMP txn act	Fibroblast inh	Pyk2 oligo antag	Jurkat viability	H69AR inhibit	HUVEC inhibit
Cc1nn(-c2ccc(Cl)cc2)c2[nH]c(=O)c(CNCc3ccc4c(c3)OCO4)cc12	1.1	88	-2.1	-4	32*	82
COCCN1C(=O)c2oc3cc(C)c(C)cc3c(=O)c2C1c1ccc(O)cc1 (centres undefined)	1.1	91	-1.2	-5	59	88
C=CCn1c(SCC(=O)OCC)nc2cc(C(=O)NCc3ccco3)ccc2c1=O	1.2	103	-0.45	nt	100	92
CCOC(=O)NC1(NC2CCCCC2)Oc2ccccc2O1	1.2	nt	-0.04	4	21*	89
c1ccc(-n2ncc3c(NCc4ccccn4)ncnc32)cc1	1.5	92	-1.6	nt	92	110
Cc1ccc(CS(=O)(=O)Cc2ccc(C(=O)NCc3ccccn3)o2)cc1	1	104	0.26	4	95	91
CCCOC(=O)CSC1=C(C#N)C(c2ccc3c(c2)OCO3)CC(=O)N1 (centres undefined)	1.1	93	-0.51	nt	23*	69
Cc1ccc(N=Nc2c(=O)[nH]n3c(C)cc(C)nc23)cc1	nt	nt	-3.8*	nt	nt	nt
CCc1ccc2[nH]c(=O)c(CN(Cc3nnnn3C3CCCC3)C3CCCCC3)cc2c1	1.1	nt	-0.8	2	12*	71
Cc1cc(NC(=O)c2cncc(Br)c2)n(-c2ccccn2)n1	0.9	99	1.1	nt	37*	85
O=C(CN(Cc1ccco1)C(=O)c1cccc(Cl)c1)Nc1c(Cl)cc(Cl)cc1Cl	nt	nt	-1.9	nt	nt	nt
O=C(CC1C(=O)N(c2ccc(Cl)cc2)C(=S)N1CCc1ccncc1)Nc1ccc(F)cc1 (centres undefined)	nt	nt	1	nt	nt	nt
Cc1ccccc1-c1nc2sc3c(c2c(=O)n1N)CCCC3	1.6	89	0.67	nt	44	93
Cc1ccc2oc3c(c(=O)c2c1)C(c1cccc(O)c1)N(c1ccccn1)C3=O (centres undefined)	1.1	98	nt	-6	86	90
COc1ccc(-c2nnc3n2N=C(c2ccccc2)CS3)cc1OC	1.1	15*	nt	-4	54	32
COc1cc2c(cc1NC(=O)C1CCCO1)oc1ccccc12 (centres undefined)	1.9	83	-1.5	-4	35*	71
COc1cccc(Oc2cnc(N)nc2-c2ccc(OC)cc2O)c1	0.7	59	-3.9*	91*	17*	78
O=C1NC(CCc2ccccc2)C(=O)N1Cc1ccccc1Cl (centres undefined)	nt	nt	-0.37	nt	nt	nt
CCc1ccc2[nH]c(=O)c(CN(CCCN3CCOCC3)C(=O)Nc3cccc(Cl)c3)cc2c1	1.2	61	-0.56	4	29*	15*
COc1cc(C2Nc3ccc4ncccc4c3C3=C2C(=O)CCC3)ccc1O (centres undefined)	1.1	70	-0.24	81*	28*	64
CN(CCCC(=O)Nc1ccncc1)S(=O)(=O)c1ccc(Cl)cc1	0.9	97	0.84	45*	91	96
CCCCn1c(N)c(N(CCOC)C(=O)CSc2nc3ccc(C)cc3[nH]2)c(=O)[nH]c1=O	1.2	108	-0.35	nt	93	101
CCCC1(c2ccccc2)NC(=O)N(CC(=O)Nc2sc(-c3ccccc3)cc2C(=O)OCC)C1=O (centres undefined)	1.2	22*	-1.2	nt	34*	22*
CC(C)n1c(SCC(=O)Nc2nc3ccccc3s2)nc2c1c(=O)n(C)c(=O)n2C	1	96	-3.7*	nt	29*	69
COc1ccc(C2/C(=C(\O)c3cc(C)ccc3C)C(=O)C(=O)N2CCN(C)C)cc1OC (centres undefined)	1	108	0.35	nt	103	104
SMILES	MT1-MMP txn act	Fibroblast inh	Pyk2 oligo antag	Jurkat viability	H69AR inhibit	HUVEC inhibit
Cc1ccc(Cl)cc1N1CCN(S(=O)(=O)c2ccc3c(c2)OCCO3)CC1	1.1	106	-4.2*	1	90	93
CCCCC[n+]1ccn(C2=C([O-])c3ccccc3C(=O)/C2=N\S(=O)(=O)c2ccccc2)c1	1	76	0.63	nt	25*	11*
COC(=O)Oc1nsnc1N1CCOCC1	1.1	93	-0.4	4	2.7*	94
Cc1ccc2oc(=O)c3c4cc(O)c(O)c(C)c4oc3c2c1	1.2	nt	nt	nt	nt	nt
CN(C)c1nc(C(N)=O)nc(N2CCOCC2)n1	1	99	0.3	nt	92	104
N#C/C(=C1\C(=O)Nc2c(Cl)cc(Cl)cc21)c1nnc2n1CCCCC2	1.3	99	0.33	nt	36*	85
C[C@@H](C(=O)NCc1ccccn1)[C@@H]1C[C@@]1(C)[C@@H](NC(=O)OCc1ccccc1)c1ccccc1	1.1	nt	nt	nt	nt	nt
COc1cc2nc(N3CCN(C(=O)c4ccco4)CC3)nc(N)c2cc1OC	0.8	22*	nt	nt	10*	87
CCN(CC)CCN(Cc1cc2cc3c(cc2[nH]c1=O)OCCO3)C(=O)NC1CCCCC1	1.3	93	-0.43	-6	35*	89
CCOC(=O)C1=C(C)N=c2s/c(=C\c3ccncc3)c(=O)n2C1c1ccc2c(c1)OCO2 (centres undefined)	1	71	-2	nt	3.0*	50
O=C(CCn1c(SCC(=O)NCc2ccco2)nc2ccccc2c1=O)NCCc1ccccc1	1.2	103	0.2	nt	97	91
CNc1nc(SCc2ccccc2Cl)nc2c1CCCC2	nt	nt	-1.1	nt	nt	nt
CC1(C)C(c2ccccn2)=[N+]([O-])C(C)(C)N1O	1.5	96	-0.08	-3	92	98
FC(F)Sc1ccc(NC(=S)NC2CCCCC2)cc1	1.4	96	-1.1	nt	18*	49
CCOc1ncccc1C(=O)OCc1cc(=O)n2c(n1)sc1ccccc12	nt	103	nt	-4	99	107
COc1ccc(NC(=O)c2ccc(S(=O)(=O)N3CCOCC3)cc2)c(OC)c1	1.2	103	0.31	-2	95	85
C=C(C)COc1ccc(-c2nc(N)nc(C)c2Oc2ccccc2OC)c(O)c1	1	89	-2.9	5	77	94
CCOC(=O)N1CCC(N2CCN(S(=O)(=O)c3ccc(Cl)cc3)CC2)CC1	1.2	98	-0.4	nt	27*	100
CC(c1nnc(SCC(=O)NC(=O)NCc2ccco2)n1-c1ccc(Cl)cc1)N(C)C (centres undefined)	1.1	nt	-0.12	-3	58	97
Cc1c(Cl)cccc1-n1c(SCC(=O)NCc2ccccc2Cl)nnc1-c1ccncc1	1.1	94	-0.78	nt	21*	86
Cc1ccc(NC(=O)COc2ccccc2CNC(C)(C)CC(C)(C)C)cc1	1.2	35*	0.34	nt	1.6*	33
CC(=O)N1CC=CC1(CC(C)C)C(=O)NCC1CC1 (centres undefined)	1	nt	nt	nt	nt	nt
COc1ccc(C(=O)n2nc(C)cc2Nc2ccccc2)cc1	2.1*	98	-0.88	nt	96	82
